Source: ChEMBL document CHEMBL1145831 (J Med Chem, 2003)

How the values were obtained:
[1] = test system: CCRF-CEM; assay: In vitro growth inhibitory activity in the human CCRF-CEM leukemia cell line.; format: functional, cell-based
Method in brief: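 CCRF-CEM human leukemia cells in log phase, 4.8 × 10⁴ cells per 2 mL well. Medium was RPMI-1640 with 10% dialyzed FBS and 25 mM HEPES. Compounds were serially diluted 1:3 in DMSO and added to duplicate wells, with DMSO-only controls, at 0.5% final DMSO. Cells were exposed 72 h at 37 °C in humidified 5% CO₂, then counted. IC50 in nM.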

[2] = test system: Mus musculus; assay: Ratio of the median tumor weight in the treatment group over the median tumor weight in the control group on a schedule of 3,8days and at a total dose of 16 mg/kg; format: functional
Method in brief: (§1)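 Mice bearing the drug-sensitive murine pancreatic adenocarcinoma Panc-03. Dosing solutions were made in water from stock solutions and injected within 20 min of preparation; chlorohydrins were acidified with 0.05% citric acid. T/C (%) = median tumor weight of the treated group ÷ median tumor weight of controls × 100, calculated when control median tumor weight reached 1 g.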

[3] = test system: Mus musculus; assay: In vivo antitumor activity against murine pancreatic adenocarcinoma and measured as number of deaths on a schedule of 3,8days and at a total dose of 16 mg/kg; format: ADME, organism-based; design: dose 16 mg/kg; conditions: 192 h
Method in brief: (§2)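 Mice bearing drug-sensitive murine pancreatic adenocarcinoma Panc-03 were dosed on the listed days at the listed total doses. Dosing solutions were made in water from stock solutions and injected within 20 min. Chlorohydrin solutions were acidified with 0.05% citric acid. Tolerance was recorded as body weight loss and number of deaths.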

[4] = test system: Mus musculus; assay: Log cell kill of tumor bearing mice on a schedule of 3,8days and at a total dose of 16 mg/kg; format: functional, organism-based; design: dose 16 mg/kg
Method in brief: (§3)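 Panc-03 murine pancreatic adenocarcinoma in mice. Aqueous dosing solutions were prepared from stocks and injected within 20 min; chlorohydrins were acidified with 0.05% citric acid. Log cell kill was calculated from tumor growth delay, the difference in days between treated and control animals to reach 1000 mg tumor weight.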

[5] = test system: Mus musculus; assay: In vivo antitumor activity against murine pancreatic adenocarcinoma and measured as % weight loss on a schedule of 3,8days and at a total dose of 16 mg/kg; format: functional
Method in brief: (§4)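 Body weight loss was tracked in mice implanted with the Panc-03 murine pancreatic adenocarcinoma. Injections were given within 20 min of aqueous preparation from stock solutions, with chlorohydrins acidified using 0.05% citric acid.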

[6] = test system: Mus musculus; assay: In vivo antitumor activity against murine pancreatic adenocarcinoma and measured as % weight loss on a schedule of 3,4,6,10 days and at a total dose of 3.5 mg/kg; format: functional; method in brief: as §2
[7] = test system: Mus musculus; assay: In vivo antitumor activity against murine pancreatic adenocarcinoma and measured as number of deaths on a schedule of 3,4,6 days and at a total dose of 6 mg/kg; format: ADME, organism-based; design: dose 6 mg/kg; conditions: 144 h; method in brief: as §2
[8] = test system: Mus musculus; assay: In vivo antitumor activity against murine pancreatic adenocarcinoma and measured as number of deaths on a schedule of 3,4,6 days and at a total dose of 12 mg/kg; format: ADME, organism-based; design: dose 12 mg/kg; conditions: 144 h; method in brief: as §2
[9] = test system: Mus musculus; assay: Ratio of the median tumor weight in the treatment group over the median tumor weight in the control group on a schedule of 3,4,6,10 days and at a total dose of 3.5 mg/kg; format: functional
Method in brief: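 Panc-03 murine pancreatic adenocarcinoma in mice, with injectable solutions prepared in water from stock and given within 20 min; chlorohydrins were acidified with 0.05% citric acid. %T/C is median tumor weight of the treated group over that of the control group × 100, calculated when control median tumor weight reaches 1 g. T/C ≤ 42% is taken as significant activity.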

[10] = test system: Mus musculus; assay: In vivo antitumor activity against murine pancreatic adenocarcinoma and measured as number of deaths on a schedule of 3,4,6,10 days and at a total dose of 3.5 mg/kg; format: ADME, organism-based; design: dose 3.5 mg/kg; conditions: 240 h; method in brief: as §2
[11] = test system: Mus musculus; assay: In vivo antitumor activity against murine pancreatic adenocarcinoma and measured as % weight loss on a schedule of 3,4,6 days and at a total dose of 6 mg/kg; format: functional; method in brief: as §2
[12] = test system: Mus musculus; assay: In vivo antitumor activity against murine pancreatic adenocarcinoma and measured as % weight loss on a schedule of 3,4,6 days and at a total dose of 12 mg/kg; format: functional; method in brief: as §2
[13] = test system: Mus musculus; assay: Log cell kill of tumor bearing mice on a schedule of 10-14 days and at a total dose of 41 mg/kg; format: functional, organism-based; design: dose 41 mg/kg; method in brief: as §3
[14] = test system: Mus musculus; assay: Ratio of the median tumor weight in the treatment group over the median tumor weight in the control group on a schedule of 10-14 days and at a total dose of 41 mg/kg; format: functional; method in brief: as §1
[15] = test system: Mus musculus; assay: In vivo antitumor activity against murine pancreatic adenocarcinoma and measured as number of deaths on a schedule of 10-14 days and at a total dose of 41 mg/kg; format: ADME, organism-based; design: dose 41 mg/kg; method in brief: as §2
[16] = test system: Mus musculus; assay: In vivo antitumor activity against murine pancreatic adenocarcinoma and measured as % weight loss on a schedule of 10-14 days and at a total dose of 41 mg/kg; format: functional; method in brief: as §4

SMILES: COc1ccc(C[C@H]2NC(=O)/C=C/C[C@@H]([C@H](C)[C@H]3O[C@@H]3c3cc(C)ccc3C)OC(=O)[C@H](CC(C)C)OC(=O)C(C)(C)CNC2=O)cc1Cl
- IC50 [1]: 2 nM

SMILES: COc1ccc(C[C@H]2NC(=O)/C=C/C[C@@H]([C@H](C)[C@H]3O[C@@H]3c3ccc(CC(=O)O)cc3)OC(=O)[C@H](CC(C)C)OC(=O)C(C)(C)CNC2=O)cc1Cl
- IC50 [1]: 0.79 nM

SMILES: COc1ccc(C[C@H]2NC(=O)/C=C/C[C@@H]([C@H](C)[C@@H](O)[C@@H](Cl)c3ccc(CNC(=O)CN(C)C(=O)OC(C)(C)C)cc3)OC(=O)[C@H](CC(C)C)OC(=O)C(C)(C)CNC2=O)cc1Cl
- IC50 [1]: 0.02 nM

SMILES: CCN(CC)Cc1ccc([C@H](Cl)[C@H](O)[C@@H](C)[C@@H]2C/C=C/C(=O)N[C@H](Cc3ccc(OC)c(Cl)c3)C(=O)NCC(C)(C)C(=O)O[C@@H](CC(C)C)C(=O)O2)cc1
- IC50 [1]: 0.005 nM

SMILES: COc1ccc(C[C@H]2NC(=O)/C=C/C[C@@H]([C@H](C)[C@H]3O[C@@H]3c3cccc(C)c3)OC(=O)[C@H](CC(C)C)OC(=O)C(C)(C)CNC2=O)cc1Cl
- IC50 [1]: 0.15 nM

SMILES: COc1ccc(C[C@H]2NC(=O)/C=C/C[C@@H]([C@H](C)[C@H]3O[C@@H]3c3ccc(C)c(C)c3)OC(=O)[C@H](CC(C)C)OC(=O)C(C)(C)CNC2=O)cc1Cl
- IC50 [1]: 0.05 nM

SMILES: COc1ccc(C[C@H]2NC(=O)/C=C/C[C@@H]([C@H](C)/C=C/c3cc(C)ccc3C)OC(=O)[C@H](CC(C)C)OC(=O)C(C)(C)CNC2=O)cc1Cl
- IC50 [1]: 440 nM

SMILES: COc1cccc2c1C(=O)c1c(O)c3c(c(O)c1C2=O)C[C@@](O)(C(=O)CO)C[C@@H]3O[C@H]1C[C@H](N)[C@H](O)[C@H](C)O1 [DOXORUBICIN]
- T/C [2]: 16%
- Death [3]: 0
- Log kill [4]: 1.5
- Weight loss [5]: -12%

SMILES: COc1ccc([C@H]2O[C@@H]2[C@@H](C)[C@@H]2C/C=C/C(=O)N[C@H](Cc3ccc(OC)c(Cl)c3)C(=O)NCC(C)(C)C(=O)O[C@@H](CC(C)C)C(=O)O2)cc1
- IC50 [1]: 0.28 nM

SMILES: COc1ccc(C[C@H]2NC(=O)/C=C/C[C@@H]([C@H](C)[C@@H]3O[C@H]3c3cc(C)ccc3C)OC(=O)[C@H](CC(C)C)OC(=O)C(C)(C)CNC2=O)cc1Cl
- IC50 [1]: 100 nM

SMILES: COc1ccc(C[C@H]2NC(=O)/C=C/C[C@@H]([C@H](C)[C@@H](O)[C@@H](Cl)c3ccc(OC(=O)C(C)(C)CN)cc3)OC(=O)[C@H](CC(C)C)OC(=O)C(C)(C)CNC2=O)cc1Cl
- IC50 [1]: 0.79 nM

SMILES: COc1ccc(C[C@H]2NC(=O)/C=C/C[C@@H]([C@H](C)[C@H]3O[C@@H]3c3ccc(COC(=O)CNC(=O)OC(C)(C)C)cc3)OC(=O)[C@H](CC(C)C)OC(=O)C(C)(C)CNC2=O)cc1Cl
- IC50 [1]: 0.0055 nM

SMILES: COc1ccc(C[C@H]2NC(=O)/C=C/C[C@@H]([C@H](C)[C@@H]3O[C@H]3c3ccc(CO)cc3)OC(=O)[C@H](CC(C)C)OC(=O)C(C)(C)CNC2=O)cc1Cl
- IC50 [1]: 0.29 nM

SMILES: COc1ccc(C[C@H]2NC(=O)/C=C/C[C@@H]([C@H](C)[C@H]3O[C@@H]3c3ccc(CO)cc3)OC(=O)[C@H](CC(C)C)OC(=O)C(C)(C)CNC2=O)cc1Cl
- Weight loss [6]: 10.5%
- Death [7]: 1
- Death [8]: 4
- T/C [9]: 14%
- Death [10]: 0
- Weight loss [11]: -19.5%
- IC50 [1]: 0.004 nM
- Weight loss [12]: -18.4%

SMILES: COc1ccc(C[C@H]2NC(=O)/C=C/C[C@@H]([C@H](C)/C=C/c3cccc(C)c3)OC(=O)[C@H](CC(C)C)OC(=O)C(C)(C)CNC2=O)cc1Cl
- IC50 [1]: 25 nM

SMILES: COc1ccc(C[C@H]2NC(=O)/C=C/C[C@@H]([C@H](C)[C@@H](O)[C@@H](Cl)c3ccc(CNCCN)cc3)OC(=O)[C@H](CC(C)C)OC(=O)C(C)(C)CNC2=O)cc1Cl
- IC50 [1]: 0.092 nM

SMILES: COc1ccc(C[C@H]2NC(=O)/C=C/C[C@@H]([C@H](C)/C=C/c3ccc(C)c(C)c3)OC(=O)[C@H](CC(C)C)OC(=O)C(C)(C)CNC2=O)cc1Cl
- IC50 [1]: 70 nM

SMILES: COc1ccc(C[C@H]2NC(=O)/C=C/C[C@@H]([C@H](C)[C@H]3O[C@@H]3c3ccc(CN4CCN(C(=O)OC(C)(C)C)CC4)cc3)OC(=O)[C@H](CC(C)C)OC(=O)C(C)(C)CNC2=O)cc1Cl
- IC50 [1]: 0.001 nM

SMILES: COc1ccc(C[C@H]2NC(=O)/C=C/C[C@@H]([C@H](C)/C=C/c3ccc(CO)cc3)OC(=O)[C@H](CC(C)C)OC(=O)C(C)(C)CNC2=O)cc1Cl
- IC50 [1]: 0.79 nM

SMILES: COc1ccc(C[C@H]2NC(=O)/C=C/C[C@@H]([C@H](C)/C=C/c3csc(C)n3)OC(=O)[C@H](CC(C)C)OC(=O)C(C)(C)CNC2=O)cc1Cl
- IC50 [1]: 460 nM

SMILES: CCN(CC)Cc1ccc([C@H]2O[C@@H]2[C@@H](C)[C@@H]2C/C=C/C(=O)N[C@H](Cc3ccc(OC)c(Cl)c3)C(=O)NCC(C)(C)C(=O)O[C@@H](CC(C)C)C(=O)O2)cc1
- IC50 [1]: 0.003 nM

SMILES: CNCC(=O)NCc1ccc([C@H](Cl)[C@H](O)[C@@H](C)[C@@H]2C/C=C/C(=O)N[C@H](Cc3ccc(OC)c(Cl)c3)C(=O)NCC(C)(C)C(=O)O[C@@H](CC(C)C)C(=O)O2)cc1
- IC50 [1]: 0.04 nM

SMILES: COc1ccc(C[C@H]2NC(=O)/C=C/C[C@@H]([C@H](C)[C@@H](O)[C@@H](Cl)c3ccc(COC(=O)C(C)(C)CN)cc3)OC(=O)[C@H](CC(C)C)OC(=O)C(C)(C)CNC2=O)cc1Cl
- IC50 [1]: 0.004 nM

SMILES: COC(=O)c1ccc([C@H](Cl)[C@H](O)[C@@H](C)[C@@H]2C/C=C/C(=O)N[C@H](Cc3ccc(OC)c(Cl)c3)C(=O)NCC(C)(C)C(=O)O[C@@H](CC(C)C)C(=O)O2)cc1
- IC50 [1]: 0.037 nM

SMILES: COc1ccc(/C=C/[C@@H](C)[C@@H]2C/C=C/C(=O)N[C@H](Cc3ccc(OC)c(Cl)c3)C(=O)NCC(C)(C)C(=O)O[C@@H](CC(C)C)C(=O)O2)cc1
- IC50 [1]: 12 nM

SMILES: COc1ccc(C[C@H]2NC(=O)/C=C/C[C@@H]([C@H](C)/C=C/c3ccc(O)cc3)OC(=O)[C@H](CC(C)C)OC(=O)C(C)(C)CNC2=O)cc1Cl
- IC50 [1]: 4 nM

SMILES: COc1ccc(C[C@H]2NC(=O)/C=C/C[C@@H]([C@H](C)[C@@H](O)[C@@H](Cl)c3ccc(C)c(C)c3)OC(=O)[C@H](CC(C)C)OC(=O)C(C)(C)CNC2=O)cc1Cl
- IC50 [1]: 0.6 nM

SMILES: CC(=O)O[C@H]1C(=O)[C@@]2(C)[C@H]([C@H](OC(=O)c3ccccc3)[C@]3(O)C[C@H](OC(=O)[C@H](O)[C@@H](NC(=O)c4ccccc4)c4ccccc4)C(C)=C1C3(C)C)[C@]1(OC(C)=O)CO[C@@H]1C[C@@H]2O [PACLITAXEL]
- Log kill [13]: 4.2
- T/C [14]: 0%
- Death [15]: 0
- Weight loss [16]: -5%
